ChEMBL document CHEMBL3585257, “Structure-Activity Relationship Studies of 3-epi-Deoxynegamycin Derivatives as Potent Readthrough Drug Candidates” (ACS Med Chem Lett, 2015)
In brackets after ≈: the same amount, converted by molar mass.

Key:
COS-7 [1] = assay: (§1) Mutation read through activity in african green monkey COS7 cells transfected with dual-reporter plasmid encoding beta-galactosidase and luciferase genes connected with TGA-containing mouse mdx gene exon 23 nucleotide sequence as premature termination codon assessed as ratio of luciferase activity to beta-galactosidase activity at 200 uM incubated for 48 hrs at 37 degC relative to basal level; format: functional, Chlorocebus aethiops
Method in brief: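 COS-7 cells transfected with a dual-reporter plasmid: constitutive β-galactosidase upstream of a TGA premature stop codon, luciferase downstream. Compounds tested at 200 μM. Lysate luciferase/β-galactosidase activity ratio expressed relative to untreated (D-MEM) basal level = 1; some series normalized to a reference compound instead. Triplicate, mean ± SD.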

[2] = Mutation read through activity in human cell-free protein synthesis system containing beta-galactosidase and luciferase genes connected with TGA-containing mouse mdx gene exon 23 nucleotide sequence as premature termination codon assessed as ratio of luciferase activity to beta-galactosidase activity at 20 uM incubated at 37 degC for 3 hrs relative to basal level
Method in brief: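 Cell-free translation of the β-galactosidase–TGA–luciferase dual reporter with compound at 20 μM. Readthrough given as luciferase/β-galactosidase ratio relative to no-compound control (= 1). n = 3, mean ± SD.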

[3] = Drug metabolism in presence of porcine liver esterase assessed as (S)-2-[2-(3,5-Diaminopentanoyl)-1-methylhydrazinyl]acetic acid.2TFA formation in 100 mM pH 7.4 phosphate buffer at 37 degC incubated for 1 to 4 hrs; format: physicochemical; settings: pig, isolated protein
[4] = Drug metabolism in presence of porcine liver esterase assessed as (S)-2-[2-(3,5-Diaminopentanoyl)-1-methylhydrazinyl]acetic acid.2TFA formation in 100 mM pH 7.4 phosphate buffer at 37 degC; settings: pig, isolated protein, TDE = time-dependent effect
COS-7 [5] = assay: as §1, with “20” for “200”; format: functional, Chlorocebus aethiops
[6] = Stability in absence of porcine liver esterase assessed as compound remaining in 100 mM pH 7.4 phosphate buffer at 37 degC after 6 hrs; format: physicochemical; settings: phosphate buffer without porcine liver esterase, read-out: Stability
Method in brief: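 Ester incubated without esterase in 100 mM phosphate buffer, pH 7.4, at 37 °C for 6 h. Percent compound remaining measured by RP-HPLC.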

COS-7 [7] = assay: as §1, with “activity at 25 to 200 uM” for “activity at 200 uM”; format: functional, cell-based; settings: Chlorocebus aethiops
Staphylococcus aureus = assay: Toxicity against Staphylococcus aureus NBRC13276; format: functional
Escherichia coli = assay: Toxicity against Escherichia coli NBRC3972; format: functional

Question: Which Ratio (COS-7 [1]) does the source give for `CN(CC(=O)O)NC(=O)C[C@@H](N)CCCCN` here?
Answer: 2.05

Question: With `CN(CC(=O)O)NC(=O)[C@@H](N)CCCCN` as the compound, how does the Ratio (COS-7 [1]) read?
Answer: 1.01

Question: With `CN(CC(=O)OCc1cccc(Cl)c1)NC(=O)C[C@@H](N)CCN` as the compound, how does the Ratio [2] read?
Answer: 1.23

Question: And the Drug metabolism [3]?
Answer: metabolite_detected

Question: And the Drug metabolism [4]?
Answer: tde

Question: What about the Ratio (COS-7 [5]) of the same compound?
Answer: 3.58

Question: What about the Ratio (COS-7 [1]) of the same compound?
Answer: 4.9

Question: What about the remaining at 6 h [6] of the same compound?
Answer: 94%

Question: Which Ratio (COS-7 [1]) does the source give for `CN(CC(=O)OCc1ccccc1Br)NC(=O)C[C@@H](N)CCN` here?
Answer: 3.83

Question: With `CN(CC(=O)NCc1ccccc1)NC(=O)C[C@@H](N)CCN` as the compound, how does the Ratio (COS-7 [1]) read?
Answer: 0.8

Question: With `CN(CC(=O)O)NC(=O)[C@@H](N)CN` as the compound, how does the Ratio (COS-7 [1]) read?
Answer: 1.3

Question: With `CN(CC(=O)OCc1ccc(Br)cc1)NC(=O)C[C@@H](N)CCN` as the compound, how does the Ratio (COS-7 [1]) read?
Answer: 2.98

Question: Which Ratio (COS-7 [1]) does the source give for `CN(CC(=O)O)NC(=O)CC(N)CN` (single isomer, unassigned) here?
Answer: 1.49

Question: Which Ratio [2] does the source give for `CN(CC(=O)O)NC(=O)C[C@@H](N)CCN` here?
Answer: 2.72

Question: And the Activity (COS-7 [7])?
Answer: Dose-dependent effect

Question: And the MIC (Staphylococcus aureus)?
Answer: 1020 µg/mL (≈ 4.69 mM)

Question: What about the Ratio (COS-7 [5]) of the same compound?
Answer: 3.1

Question: And the Ratio (COS-7 [1])?
Answer: 4.28

Question: What about the MIC (Escherichia coli) of the same compound?
Answer: ≥ 1020 µg/mL

Question: With `CN(CC(=O)O)NC(=O)[C@@H](N)CCN` as the compound, how does the Ratio (COS-7 [1]) read?
Answer: 1.07

Question: Which Ratio (COS-7 [1]) does the source give for `CN(CC(=O)O)NC(=O)C[C@@H](N)CCCN` here?
Answer: 2.94

Question: For `CN(CC(=O)OCc1ccccc1[N+](=O)[O-])NC(=O)C[C@@H](N)CCN`, which Ratio (COS-7 [1]) is on record?
Answer: 4.51

Question: For `CN(CC(=O)OCc1ccc([N+](=O)[O-])cc1)NC(=O)C[C@@H](N)CCN`, which Ratio (COS-7 [1]) is on record?
Answer: 3.05

Question: With `CN(CC(=O)OCc1ccc(Cl)cc1)NC(=O)C[C@@H](N)CCN` as the compound, how does the Ratio (COS-7 [1]) read?
Answer: 4.21

Question: For `CN(CC(=O)OCc1cccc([N+](=O)[O-])c1)NC(=O)C[C@@H](N)CCN`, which Ratio (COS-7 [1]) is on record?
Answer: 3.21

Question: With `CN(CC(=O)O)NC(=O)C[C@H](N)C[C@@H](O)CN` [NEGAMYCIN] as the compound, how does the Ratio (COS-7 [1]) read?
Answer: 1.81

Question: For `CCOC(=O)CN(C)NC(=O)C[C@@H](N)CCN`, which Ratio (COS-7 [1]) is on record?
Answer: 2.08

Question: With `COc1cccc(COC(=O)CN(C)NC(=O)C[C@@H](N)CCN)c1` as the compound, how does the Ratio (COS-7 [1]) read?
Answer: 3.71

Question: For `CN[C@@H]1[C@@H](O)[C@@H](O[C@@H]2[C@@H](O)[C@H](O[C@H]3O[C@H]([C@@H](C)O)[C@@H](O)[C@H](O)[C@H]3N)[C@@H](N)C[C@H]2N)OC[C@]1(C)O` [GENETICIN], which Ratio (COS-7 [1]) is on record?
Answer: 6.65

Question: With `CN(CC(=O)OCc1cccc(Br)c1)NC(=O)C[C@@H](N)CCN` as the compound, how does the Ratio (COS-7 [1]) read?
Answer: 3.75

Question: For `CN(CC(=O)OCc1ccccc1Cl)NC(=O)C[C@@H](N)CCN`, which Ratio (COS-7 [1]) is on record?
Answer: 3.34

Question: With `CN(CC(=O)OCc1ccccc1)NC(=O)C[C@@H](N)CCN` as the compound, how does the Ratio (COS-7 [1]) read?
Answer: 4.04

Question: With `CN(CC(=O)O)NC(=O)[C@@H](N)CCCN` as the compound, how does the Ratio (COS-7 [1]) read?
Answer: 0.99

Question: Which Ratio (COS-7 [1]) does the source give for `CCNC(=O)CN(C)NC(=O)C[C@@H](N)CCN` here?
Answer: 1.42

Question: For `COc1ccc(COC(=O)CN(C)NC(=O)C[C@@H](N)CCN)cc1`, which Ratio (COS-7 [1]) is on record?
Answer: 3.25

Question: Which Ratio (COS-7 [1]) does the source give for `COc1ccccc1COC(=O)CN(C)NC(=O)C[C@@H](N)CCN` here?
Answer: 3.1
